Test results reported in ChEMBL document CHEMBL3611968, “Reengineered tricyclic anti-cancer agents” (Bioorg Med Chem, 2015).
Blank lines part the entries; values can stand above or below the molecule they belong to. The source made the active and inactive calls. The rule behind the calls is not given here.

Legend:
[1] = molecular target: D(2) dopamine receptor (Homo sapiens) (UniProt P14416); assay: Binding affinity to dopamine D2 receptor (unknown origin) at 0.1 mM by radioligand displacement assay relative to control
Chain of D(2) dopamine receptor (Homo sapiens) (P14416 whole entry): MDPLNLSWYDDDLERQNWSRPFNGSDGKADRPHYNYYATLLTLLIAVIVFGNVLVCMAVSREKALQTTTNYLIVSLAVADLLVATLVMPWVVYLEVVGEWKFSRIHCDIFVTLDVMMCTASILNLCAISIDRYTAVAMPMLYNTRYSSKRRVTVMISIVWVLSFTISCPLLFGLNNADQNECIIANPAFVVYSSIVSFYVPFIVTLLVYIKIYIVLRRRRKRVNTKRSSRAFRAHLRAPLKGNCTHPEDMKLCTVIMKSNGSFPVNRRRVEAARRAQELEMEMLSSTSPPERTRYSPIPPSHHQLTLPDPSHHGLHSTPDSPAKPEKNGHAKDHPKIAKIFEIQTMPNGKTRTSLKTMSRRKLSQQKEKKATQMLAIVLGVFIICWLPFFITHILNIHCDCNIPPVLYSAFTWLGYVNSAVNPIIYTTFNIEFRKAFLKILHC

[2] = AUCinfinity in mouse at 10 mg/kg, po; type: ADME, organism-based; set-up: dose 10 mg/kg, time infinity, route oral; details: in vivo
[3] = tested on: Mus musculus; assay: Toxicity in mouse assessed as induction of lethargy at 10 mg/kg relative to control; type: organism-based; details: in vivo
[4] = Half life in mouse at 10 mg/kg, po; type: ADME, organism-based; details: in vivo
[5] = molecular target: D(1A) dopamine receptor (Homo sapiens) (UniProt P21728); assay: Binding affinity to dopamine D1 receptor (unknown origin) at 1 mM by radioligand displacement assay relative to control
Chain of D(1A) dopamine receptor (Homo sapiens) (P21728 whole entry): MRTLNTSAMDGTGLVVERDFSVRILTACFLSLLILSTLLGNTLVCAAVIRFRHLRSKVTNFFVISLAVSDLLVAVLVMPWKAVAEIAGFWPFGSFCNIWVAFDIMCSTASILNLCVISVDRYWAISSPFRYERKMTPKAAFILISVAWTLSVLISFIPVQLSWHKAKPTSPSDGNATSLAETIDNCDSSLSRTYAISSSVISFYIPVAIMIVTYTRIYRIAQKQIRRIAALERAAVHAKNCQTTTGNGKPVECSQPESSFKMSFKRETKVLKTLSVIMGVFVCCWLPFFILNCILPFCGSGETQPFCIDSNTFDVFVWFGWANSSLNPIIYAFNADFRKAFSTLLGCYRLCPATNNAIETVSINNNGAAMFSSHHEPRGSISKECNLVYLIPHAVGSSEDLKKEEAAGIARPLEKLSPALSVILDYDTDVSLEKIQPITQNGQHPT

[6] = tested on: NCI-H1650; assay: Cell cycle arrest in human NCI-H1650 cells assessed as accumulation at sub-G1 phase by propidium iodide staining-based flow cytometric analysis; type: functional
[7] = Cmax in mouse at 10 mg/kg, ip; type: ADME, organism-based; set-up: dose 10 mg/kg, route intraperitoneal; details: in vivo
[8] = Half life in mouse at 1 mg/kg, ip; type: ADME, organism-based; details: in vivo
[9] = Bioavailability in mouse at 10 mg/kg, ip; type: ADME, organism-based; details: in vivo
[10] = Oral bioavailability in mouse at 10 mg/kg; type: ADME, organism-based; details: in vivo
[11] = AUClast in mouse at 1 mg/kg, iv; type: ADME, organism-based; details: in vivo
[12] = molecular target: D(1A) dopamine receptor (Homo sapiens) (UniProt P21728); assay: Binding affinity to dopamine D1 receptor (unknown origin) at 0.1 mM by radioligand displacement assay relative to control
[13] = Clearance in mouse at 1 mg/kg, iv; type: ADME, organism-based; details: in vivo
[14] = Volume of distribution at steady state in mouse at 1 mg/kg, iv; type: ADME, organism-based; details: in vivo, read-out: Vdss
[15] = molecular target: D(3) dopamine receptor (Homo sapiens) (UniProt P35462); assay: Binding affinity to dopamine D3 receptor (unknown origin) at 0.1 mM by radioligand displacement assay relative to control
Chain of D(3) dopamine receptor (Homo sapiens) (P35462 whole entry): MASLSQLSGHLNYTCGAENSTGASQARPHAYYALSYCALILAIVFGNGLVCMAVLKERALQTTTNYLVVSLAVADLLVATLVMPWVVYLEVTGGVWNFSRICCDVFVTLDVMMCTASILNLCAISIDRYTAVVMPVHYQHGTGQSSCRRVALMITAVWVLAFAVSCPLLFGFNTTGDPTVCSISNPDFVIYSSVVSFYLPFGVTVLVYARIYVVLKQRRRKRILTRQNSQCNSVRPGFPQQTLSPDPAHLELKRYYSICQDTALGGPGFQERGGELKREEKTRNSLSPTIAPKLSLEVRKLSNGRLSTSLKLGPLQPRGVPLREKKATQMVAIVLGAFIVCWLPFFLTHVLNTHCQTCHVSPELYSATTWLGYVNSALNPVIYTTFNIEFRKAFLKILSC

[16] = tested on: NCI-H1650; assay: Cytotoxicity against human NCI-H1650 cells assessed as reduction of colony formation at 20 to 40 uM after 7 days by crystal violet staining; type: functional, cell-based
[17] = tested on: NCI-H1650; assay: Cytotoxicity against human NCI-H1650 cells assessed as growth inhibition after 48 hrs by MTT assay; type: functional
Method in brief: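 H1650 cells were exposed to drug for 48 h at five concentrations bracketing 1–40 μM in 10 μM steps, with MTT read-out. GI50 is given only where the data form a sigmoidal dose response.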

[18] = AUClast in mouse at 10 mg/kg, po; type: ADME, organism-based; details: in vivo
[19] = Cmax in mouse at 10 mg/kg, po; type: ADME, organism-based; set-up: dose 10 mg/kg, route oral; details: in vivo
[20] = AUCinfinity in mouse at 1 mg/kg, ip; type: ADME, organism-based; set-up: time infinity, route intraperitoneal; details: in vivo
[21] = AUCinfinity in mouse at 1 mg/kg, iv; type: ADME, organism-based; set-up: dose 1 mg/kg, time infinity, route intravenous; details: in vivo
[22] = molecular target: D(1B) dopamine receptor (Homo sapiens) (UniProt P21918); assay: Binding affinity to dopamine D5 receptor (unknown origin) at 0.1 mM by radioligand displacement assay relative to control
Chain of D(1B) dopamine receptor (Homo sapiens) (P21918 whole entry): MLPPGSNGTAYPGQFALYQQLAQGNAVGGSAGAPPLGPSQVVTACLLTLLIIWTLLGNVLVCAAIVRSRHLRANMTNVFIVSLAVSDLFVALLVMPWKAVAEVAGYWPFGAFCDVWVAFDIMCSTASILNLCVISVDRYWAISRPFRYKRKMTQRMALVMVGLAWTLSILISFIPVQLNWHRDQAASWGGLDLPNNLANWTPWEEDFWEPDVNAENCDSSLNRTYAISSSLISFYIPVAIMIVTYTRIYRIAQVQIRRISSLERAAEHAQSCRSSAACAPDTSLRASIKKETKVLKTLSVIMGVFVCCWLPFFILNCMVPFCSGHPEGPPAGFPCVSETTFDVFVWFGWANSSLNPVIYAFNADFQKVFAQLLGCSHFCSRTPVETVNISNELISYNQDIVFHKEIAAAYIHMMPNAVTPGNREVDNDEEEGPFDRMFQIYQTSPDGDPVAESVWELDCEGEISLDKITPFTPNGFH

[23] = molecular target: D(3) dopamine receptor (Homo sapiens) (UniProt P35462); assay: Binding affinity to dopamine D3 receptor (unknown origin) at 1 mM by radioligand displacement assay relative to control
[24] = Tmax in mouse at 10 mg/kg, ip; type: ADME, organism-based; details: in vivo
[25] = molecular target: T1, D(4) dopamine receptor (Homo sapiens) (UniProt P21917); assay: Binding affinity to dopamine D4 receptor (unknown origin) at 0.1 mM by radioligand displacement assay relative to control
T1 sequence (whole entry): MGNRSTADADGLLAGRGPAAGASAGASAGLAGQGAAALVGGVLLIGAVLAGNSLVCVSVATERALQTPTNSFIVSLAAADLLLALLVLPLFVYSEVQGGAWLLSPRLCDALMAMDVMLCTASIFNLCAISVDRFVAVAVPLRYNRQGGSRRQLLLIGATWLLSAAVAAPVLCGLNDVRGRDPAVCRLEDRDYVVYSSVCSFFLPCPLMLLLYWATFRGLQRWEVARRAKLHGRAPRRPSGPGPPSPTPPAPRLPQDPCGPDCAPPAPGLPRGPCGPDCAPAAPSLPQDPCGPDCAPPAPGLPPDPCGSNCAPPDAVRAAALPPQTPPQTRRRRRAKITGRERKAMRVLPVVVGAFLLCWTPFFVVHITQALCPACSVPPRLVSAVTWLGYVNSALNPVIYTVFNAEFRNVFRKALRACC

[26] = Initial drug concentration in mouse at 1 mg/kg, iv; type: ADME, organism-based; details: in vivo
[27] = AUClast in mouse at 10 mg/kg, ip; type: ADME, organism-based; details: in vivo
[28] = Tmax in mouse at 10 mg/kg, po; type: ADME, organism-based; details: in vivo
[29] = molecular target: D(2) dopamine receptor (Homo sapiens) (UniProt P14416); assay: Binding affinity to dopamine D2 receptor (unknown origin) at 1 mM by radioligand displacement assay relative to control
[30] = molecular target: D(1B) dopamine receptor (Homo sapiens) (UniProt P21918); assay: Binding affinity to dopamine D5 receptor (unknown origin) at 1 mM by radioligand displacement assay relative to control
[31] = molecular target: RAC-alpha serine/threonine-protein kinase (Homo sapiens) (UniProt P31749); assay: Inhibition of AKT phosphorylation in human NCI-H1650 cells at 20 to 40 uM after 12 hrs by Western blot analysis; type: cell-based
Chain of RAC-alpha serine/threonine-protein kinase (Homo sapiens) (P31749 whole entry): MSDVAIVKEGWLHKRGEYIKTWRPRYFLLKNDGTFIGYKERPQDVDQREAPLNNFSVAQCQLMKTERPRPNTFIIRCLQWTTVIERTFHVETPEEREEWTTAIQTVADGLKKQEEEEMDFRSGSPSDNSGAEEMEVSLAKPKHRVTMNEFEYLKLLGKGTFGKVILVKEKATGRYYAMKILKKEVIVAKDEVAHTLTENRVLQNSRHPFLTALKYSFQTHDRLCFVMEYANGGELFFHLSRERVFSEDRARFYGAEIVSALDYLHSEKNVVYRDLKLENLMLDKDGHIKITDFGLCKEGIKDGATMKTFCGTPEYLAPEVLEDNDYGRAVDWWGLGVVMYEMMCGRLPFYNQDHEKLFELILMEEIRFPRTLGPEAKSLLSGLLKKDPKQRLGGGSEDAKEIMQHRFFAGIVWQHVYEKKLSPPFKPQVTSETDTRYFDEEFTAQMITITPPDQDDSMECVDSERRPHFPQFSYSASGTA

[32] = tested on: NCI-H1650; assay: Inhibition of ERK phosphorylation in human NCI-H1650 cells at 20 to 40 uM after 12 hrs by Western blot analysis; type: cell-based
[33] = molecular target: T1, D(4) dopamine receptor (Homo sapiens); assay: Binding affinity to dopamine D4 receptor (unknown origin) at 1 mM by radioligand displacement assay relative to control
[34] = tested on: NCI-H1650; assay: Cell cycle arrest in human NCI-H1650 cells assessed as accumulation at sub-G1 phase at 1 to 40 uM by propidium iodide staining-based flow cytometric analysis; type: functional
[35] = Half life in mouse at 1 mg/kg, iv; type: ADME, organism-based; details: in vivo

inhibition [1]: < 5%
AUC(0-inf) [2]: 498 ng·h/mL
half-life [4]: 1.19 h
inhibition [5]: 14%
Cmax [7]: 859 ng/mL
half-life [8]: 2.87 h
bioavailability [9]: 46.6%
bioavailability [10]: 15.8%
AUC(0-t) [11]: 310 ng·h/mL
inhibition [12]: < 5%
clearance [13]: 52.5 mL/min/kg
Vd [14]: 1.76 L/kg
inhibition [15]: < 5%
AUC(0-t) [18]: 489 ng·h/mL
Cmax [19]: 349 ng/mL
AUC(0-inf) [20]: 1450 ng·h/mL
AUC(0-inf) [21]: 317 ng·h/mL
inhibition [22]: < 10%
inhibition [23]: 22%
Tmax [24]: 0.25 h
inhibition [25]: < 5%
C0 [26]: 1200 ng/mL
AUC(0-t) [27]: 1450 ng·h/mL
Tmax [28]: 0.5 h
inhibition [29]: 21%
Compound: COC(=O)NCCCN1c2ccccc2Sc2ccc(Cl)cc21
Activity [3]: Non-toxic
Activity [6]: Dose-dependent effect
Activity [16]: Active
GI50 ([17]; NCI-H1650, 48 h): > 40 µM

inhibition [1]: > 95%
inhibition [30]: > 95%
inhibition [5]: > 95%
inhibition [31]: Active
inhibition [12]: > 95%
inhibition [15]: > 95%
inhibition [22]: 81%
inhibition [33]: > 95%
inhibition [23]: > 95%
inhibition [25]: 73%
inhibition [29]: > 95%
Compound: CN1CCN(CCCN2c3ccccc3Sc3ccc(C(F)(F)F)cc32)CC1 [TRIFLUOPERAZINE]
Activity [3]: Toxic
inhibition [32]: Active
GI50 ([17]; NCI-H1650, 48 h): 12.2 µM
Activity [34]: Active

inhibition [31]: Active
Compound: O=S(=O)(NCCN1c2ccccc2Sc2ccc(Cl)cc21)c1ccc(Cl)cc1
inhibition [32]: Active
GI50 ([17]; NCI-H1650, 48 h): 20 µM

inhibition [1]: < 5%
inhibition [12]: < 5%
inhibition [15]: < 5%
inhibition [22]: < 10%
inhibition [25]: < 5%
Compound: COC(=O)NCCCN1c2ccccc2CCc2ccc(Cl)cc21
GI50 ([17]; NCI-H1650, 48 h): > 40 µM

inhibition [1]: < 5%
inhibition [12]: < 5%
inhibition [15]: < 5%
inhibition [22]: < 10%
inhibition [25]: < 5%
Compound: Cc1ccc(S(=O)(=O)NCCCN2c3ccccc3CCc3ccc(Cl)cc32)cc1
GI50 ([17]; NCI-H1650, 48 h): > 40 µM

AUC(0-inf) [2]: 2510 ng·h/mL
half-life [4]: 3.14 h
half-life [35]: 1.36 h
inhibition [5]: 12%
Cmax [7]: 2250 ng/mL
half-life [8]: 4.35 h
bioavailability [9]: 50.2%
bioavailability [10]: 16.9%
AUC(0-t) [11]: 1480 ng·h/mL
inhibition [12]: < 5%
clearance [13]: 11.1 mL/min/kg
Vd [14]: 0.72 L/kg
AUC(0-t) [18]: 2500 ng·h/mL
Cmax [19]: 834 ng/mL
AUC(0-inf) [20]: 7570 ng·h/mL
AUC(0-inf) [21]: 1500 ng·h/mL
inhibition [22]: < 10%
Tmax [24]: 1 h
C0 [26]: 2970 ng/mL
AUC(0-t) [27]: 7440 ng·h/mL
Tmax [28]: 0.5 h
inhibition [29]: 14%
Compound: Cc1ccc(S(=O)(=O)NCCCN2c3ccccc3Sc3ccc(Cl)cc32)cc1
Activity [3]: Non-toxic
Activity [6]: Dose-dependent effect
Activity [16]: Active
GI50 ([17]; NCI-H1650, 48 h): > 40 µM

Compound: O=S(=O)(N[C@H]1CC[C@H](N2c3ccccc3CCc3ccccc32)CC1)c1ccc(Cl)cc1
GI50 ([17]; NCI-H1650, 48 h): 15 µM

Compound: O=S(=O)(NCCCN1CCCCc2ccccc21)c1ccc(Cl)cc1
GI50 [17]: inactive

Compound: O=S(=O)(c1ccc(OC(F)(F)F)cc1)N1CCCCC1CCN1c2ccccc2CCc2ccccc21 (stereo not given)
GI50 [17]: inactive

Compound: COC(=O)NCCN1c2ccccc2Sc2ccc(Cl)cc21
GI50 [17]: inactive

Compound: O=S(=O)(NCCNC1c2ccccc2CCc2ccccc21)c1ccc(OC(F)(F)F)cc1
GI50 ([17]; NCI-H1650, 48 h): 25 µM

Compound: O=S(=O)(NCCCN1c2ccccc2CCc2ccccc21)c1ccc(N2CCOCC2)cn1
GI50 ([17]; NCI-H1650, 48 h): > 40 µM

Compound: O=S(=O)(NCCN1c2ccccc2CCc2ccc(Cl)cc21)c1ccc(OC(F)(F)F)cc1
GI50 ([17]; NCI-H1650, 48 h): 22 µM

Compound: O=S(=O)(NC1CCCC(=C2c3ccccc3CCc3ccccc32)C1)c1ccc(OC(F)(F)F)cc1 (stereo not given)
GI50 ([17]; NCI-H1650, 48 h): 15 µM

Compound: O=S(=O)(NCCCN1c2ccccc2CCc2cccnc21)c1ccc(OC(F)(F)F)cc1
GI50 ([17]; NCI-H1650, 48 h): 22 µM

Compound: O=S(=O)(NCCCN1c2ccccc2CCc2ccc(Cl)cc21)c1ccc(F)cc1
GI50 ([17]; NCI-H1650, 48 h): > 40 µM
